In ChEMBL document CHEMBL5104202, “Structure-Uptake Relationship Studies of Oxazolidinones in Gram-Negative ESKAPE Pathogens” (J Med Chem, 2022):
Values after ≈ are worked out from the molar mass of the structure shown.

Experiments:
Escherichia coli [1] = test: Antibacterial activity against Escherichia coli SQ110 DTC C2610A incubated for 24 hrs by twofold serial dilution method; format: functional
In short: (§1)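 E. coli SQDTC (TolC-deficient, single rRNA operon) carrying LZD-resistant 23S rRNA substitutions. Compounds come from 10 mM DMSO stocks and are twofold serially diluted in 96-well plates.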

Escherichia coli [2] = test: Antibacterial activity against Escherichia coli SQ110 DTC G2032A incubated for 24 hrs by twofold serial dilution method; format: functional; in short: as §1
Escherichia coli [3] = test: Antibacterial activity against recombinant OM pore producing Escherichia coli assessed as inhibition of bacterial growth; format: functional, organism-based
Staphylococcus aureus = test: Antibacterial activity against Staphylococcus aureus ATCC 25923 incubated for 24 hrs by twofold serial dilution method; format: functional
In short: (§2)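 MICs by twofold serial dilution in 96-well plates from 10 mM DMSO stocks. Cultures grown in the indicated media; for E. coli, A. baumannii and P. aeruginosa, inducers were 0.1% arabinose, 1% arabinose and 0.1 mM IPTG respectively.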

Acinetobacter baumannii [4] = test: Antibacterial activity against efflux pump lacking/recombinant OM pore producing Acinetobacter baumannii incubated for 24 hrs by twofold serial dilution method; format: functional; in short: as §2
Pseudomonas aeruginosa [5] = test: Antibacterial activity against wild type Pseudomonas aeruginosa assessed as inhibition of bacterial growth; format: functional, organism-based
Acinetobacter baumannii [6] = test: Antibacterial activity against recombinant OM pore producing Acinetobacter baumannii assessed as inhibition of bacterial growth; format: functional, organism-based
Escherichia coli [7] = test: Antibacterial activity against efflux pump lacking Escherichia coli assessed as inhibition of bacterial growth; format: functional, organism-based
Pseudomonas aeruginosa [8] = test: Antibacterial activity against recombinant OM pore producing Pseudomonas aeruginosa assessed as inhibition of bacterial growth; format: functional, organism-based
Acinetobacter baumannii [9] = test: Antibacterial activity against efflux pump lacking/recombinant OM pore producing Acinetobacter baumannii assessed as inhibition of bacterial growth; format: functional, organism-based
Escherichia coli [10] = test: Antibacterial activity against Escherichia coli SQ110 incubated for 24 hrs by twofold serial dilution method; format: functional; in short: as §2
Escherichia coli [11] = test: Antibacterial activity against Escherichia coli SQ110 DTC incubated for 24 hrs by twofold serial dilution method; format: functional; in short: as §2
Pseudomonas aeruginosa [12] = test: Antibacterial activity against efflux pump lacking/recombinant OM pore producing Pseudomonas aeruginosa incubated for 24 hrs by twofold serial dilution method; format: functional; in short: as §2
Escherichia coli [13] = test: Antibacterial activity against efflux pump lacking/recombinant OM pore producing Escherichia coli assessed as inhibition of bacterial growth; format: functional, organism-based
Pseudomonas aeruginosa [14] = test: Antibacterial activity against efflux pump lacking/recombinant OM pore producing Pseudomonas aeruginosa assessed as inhibition of bacterial growth; format: functional, organism-based
Escherichia coli [15] = test: Antibacterial activity against wild type Escherichia coli assessed as inhibition of bacterial growth; format: functional, organism-based
Escherichia coli [16] = test: Antibacterial activity against efflux pump lacking/recombinant OM pore producing Escherichia coli incubated for 24 hrs by twofold serial dilution method; format: functional
In short: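 E. coli efflux-knockout/hyperporinated strain grown in M9 medium with 50 mM MOPS (pH 7.2) and 0.2% xylose. OM pore induced with 0.1% arabinose. Compounds come from 10 mM DMSO stocks and are twofold serially diluted in 96-well plates.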

Acinetobacter baumannii [17] = test: Antibacterial activity against wild type Acinetobacter baumannii assessed as inhibition of bacterial growth; format: functional, organism-based
Pseudomonas aeruginosa [18] = test: Antibacterial activity against efflux pump lacking Pseudomonas aeruginosa assessed as inhibition of bacterial growth; format: functional, organism-based
Acinetobacter baumannii [19] = test: Antibacterial activity against efflux pump lacking Acinetobacter baumannii assessed as inhibition of bacterial growth; format: functional, organism-based
Pseudomonas aeruginosa [20] = test: Antibacterial activity against multidrug resistant Pseudomonas aeruginosa BAA 2109 assessed as inhibition of bacterial growth incubated for 24 hrs in […] medium by twofold serial dilution method; format: functional
Acinetobacter baumannii [21] = test: Antibacterial activity against multidrug resistant Acinetobacter baumannii Ab5075 assessed as inhibition of bacterial growth incubated for 24 hrs in MHI medium by twofold serial dilution method; format: functional
Klebsiella pneumoniae [22] = test: Antibacterial activity against multidrug resistant Klebsiella pneumoniae ATCC13883 assessed as inhibition of bacterial growth incubated for 24 hrs in M9-MOPS medium by twofold serial dilution method; format: functional
Acinetobacter baumannii [23] = test: Antibacterial activity against multidrug resistant Acinetobacter baumannii AYE assessed as inhibition of bacterial growth incubated for 24 hrs in MHI medium by twofold serial dilution method; format: functional
Acinetobacter baumannii [24] = test: Antibacterial activity against multidrug resistant Acinetobacter baumannii AYE assessed as inhibition of bacterial growth incubated for 24 hrs in M9-MOPS medium by twofold serial dilution method; format: functional
Klebsiella aerogenes = test: Antibacterial activity against multidrug resistant Klebsiella aerogenes ATCC13048 assessed as inhibition of bacterial growth incubated for 24 hrs in M9-MOPS medium by twofold serial dilution method; format: functional
Pseudomonas aeruginosa [25] = test: Antibacterial activity against multidrug resistant Pseudomonas aeruginosa BAA 2108 assessed as inhibition of bacterial growth incubated for 24 hrs in MHI medium by twofold serial dilution method; format: functional
Pseudomonas aeruginosa [26] = test: Antibacterial activity against multidrug resistant Pseudomonas aeruginosa BAA 2109 assessed as inhibition of bacterial growth incubated for 24 hrs in MHI medium by twofold serial dilution method; format: functional
Klebsiella pneumoniae [27] = test: Antibacterial activity against multidrug resistant Klebsiella pneumoniae ATCC43816 assessed as inhibition of bacterial growth incubated for 24 hrs in MHI medium by twofold serial dilution method; conditions: ATCC43816, 24 h
Klebsiella pneumoniae [28] = test: Antibacterial activity against multidrug resistant Klebsiella pneumoniae ATCC43816 assessed as inhibition of bacterial growth incubated for 24 hrs in MHI medium by twofold serial dilution method; format: functional
Acinetobacter baumannii [29] = test: Antibacterial activity against multidrug resistant Acinetobacter baumannii Ab5075 assessed as inhibition of bacterial growth incubated for 24 hrs in M9-MOPS medium by twofold serial dilution method; format: functional
Klebsiella pneumoniae [30] = test: Antibacterial activity against multidrug resistant Klebsiella pneumoniae ATCC13883 assessed as inhibition of bacterial growth incubated for 24 hrs in MHI medium by twofold serial dilution method; format: functional
Pseudomonas aeruginosa [31] = test: Antibacterial activity against multidrug resistant Pseudomonas aeruginosa BAA 2108 assessed as inhibition of bacterial growth incubated for 24 hrs in M9-MOPS medium by twofold serial dilution method; format: functional
Klebsiella pneumoniae [32] = test: Antibacterial activity against multidrug resistant Klebsiella pneumoniae ATCC43816 assessed as inhibition of bacterial growth incubated for 24 hrs in M9-MOPS medium by twofold serial dilution method; format: functional

Structure (SMILES)	MIC (Escherichia coli [1]) [µM]	MIC (Escherichia coli [2]) [µM]	IC50 (Escherichia coli [3]) [µM]	MIC (Staphylococcus aureus) [µM]	MIC (Acinetobacter baumannii [4]) [µM]	IC50 (Pseudomonas aeruginosa [5]) [µM]	IC50 (Acinetobacter baumannii [6]) [µM]	IC50 (Escherichia coli [7]) [µM]	IC50 (Pseudomonas aeruginosa [8]) [µM]	IC50 (Acinetobacter baumannii [9]) [µM]	MIC (Escherichia coli [10]) [µM]	MIC (Escherichia coli [11]) [µM]	MIC (Pseudomonas aeruginosa [12]) [µM]	IC50 (Escherichia coli [13]) [µM]	IC50 (Pseudomonas aeruginosa [14]) [µM]	IC50 (Escherichia coli [15]) [µM]	MIC (Escherichia coli [16]) [µM]	IC50 (Acinetobacter baumannii [17]) [µM]	IC50 (Pseudomonas aeruginosa [18]) [µM]	IC50 (Acinetobacter baumannii [19]) [µM]	also measured
C[n+]1ccc(-c2ccc(N3C[C@H](CO)OC3=O)cc2F)cc1	100	> 100	12.3	> 100	> 100	> 100	13.8	10	59.7	13.8	100	50	> 100	11	9.4	13.5	> 100	59.4	48.8	23.3	–
O=C1O[C@@H](CO)CN1c1ccc(-c2cccc(CO)c2)c(F)c1	–	–	1.5	–	–	> 100	10.8	1.5	> 100	7.6	–	–	–	2	13	66.9	–	45.8	15.5	5.4	MIC (Pseudomonas aeruginosa [20]): > 200 µM; MIC (Acinetobacter baumannii [21]): > 200 µM; MIC (Klebsiella pneumoniae [22]): 200 µM (≈ 63.5 µg/mL); MIC (Acinetobacter baumannii [23]): > 200 µM; MIC (Acinetobacter baumannii [24]): 200 µM (≈ 63.5 µg/mL); MIC (Klebsiella aerogenes): > 200 µM; MIC (Pseudomonas aeruginosa [25]): > 200 µM; MIC (Pseudomonas aeruginosa [26]): > 200 µM; MIC (Klebsiella pneumoniae [27]): > 200 µM; MIC (Klebsiella pneumoniae [28]): > 200 µM; MIC (Acinetobacter baumannii [29]): 200 µM (≈ 63.5 µg/mL); MIC (Klebsiella pneumoniae [30]): > 200 µM; MIC (Pseudomonas aeruginosa [31]): > 200 µM; MIC (Klebsiella pneumoniae [32]): > 200 µM
O=C1O[C@@H](CO)CN1c1ccc(-c2ccc(CO)cc2)c(F)c1	25 (≈ 7.93 µg/mL)	50 (≈ 15.9 µg/mL)	17.6	1.56 (≈ 0.495 µg/mL)	12.5	> 100	5.7	3.9	> 100	4.6	> 100	12.5 (≈ 3.97 µg/mL)	6.25	3.7	5.5	67.9	25	45.3	5.3	4.4	–
Nc1ncc(-c2ccc(N3C[C@H](CO)OC3=O)cc2F)cn1	50 (≈ 15.2 µg/mL)	100 (≈ 30.4 µg/mL)	2	6.25 (≈ 1.9 µg/mL)	50	> 100	> 100	5.9	> 100	53	> 100	25 (≈ 7.61 µg/mL)	12.5	1.5	33	> 100	> 100	> 100	> 100	53	–
C[n+]1ccc(-c2ccc(-c3ccc(N4C[C@H](CO)OC4=O)cc3F)cc2)cc1	12.5	25	1.7	12.5	50	> 100	10	0.5	> 100	10.8	> 100	3.12	12.5	0.5	> 100	15.4	12.5	> 100	> 100	64	MIC (Pseudomonas aeruginosa [20]): > 200 µM; MIC (Acinetobacter baumannii [21]): > 200 µM; MIC (Klebsiella pneumoniae [22]): 100 µM; MIC (Acinetobacter baumannii [23]): > 200 µM; MIC (Acinetobacter baumannii [24]): > 200 µM; MIC (Klebsiella aerogenes): 50 µM; MIC (Pseudomonas aeruginosa [25]): > 200 µM; MIC (Pseudomonas aeruginosa [26]): > 200 µM; MIC (Klebsiella pneumoniae [27]): > 200 µM; MIC (Klebsiella pneumoniae [28]): > 200 µM; MIC (Acinetobacter baumannii [29]): 200 µM; MIC (Klebsiella pneumoniae [30]): > 200 µM; MIC (Pseudomonas aeruginosa [31]): > 200 µM; MIC (Klebsiella pneumoniae [32]): > 200 µM
